HCV NS3 hel inh = HCV NS3 helicase inhibition; actives 0.56% (n = 290,000); inhibition, % at 10.9 µM; NS3 helicase DNA unwinding, Cy5 molecular beacon fluorescence;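 active = inhibition above the mean of all tested compounds plus 3 SD, set per campaign, cut at about 35% in these data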
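Material: hepatitis C virus NS3 helicase domain fragment enzyme; measured by: Cy5 fluorescence, 0 and 60 min reads; control set: DMSO and thioflavine S; incubation: 60 min unwinding reaction at 25 °C after ATP addition; read-out basis: % inhibition from 60/0 min fluorescence ratio, DMSO 0%, thioflavine S 100%; repeats: singlicate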
eIF4H inh = inhibitors of RNA binding by human eIF4H; AID 2012; Q15056; inhibition, % at 35 µM; actives 0.94% (n = 290,000); eIF4H fluorescence polarization binding assay;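 also: calls also rest on retests at 20 µM and on dose response follow-up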
ZTA counter = ZTA (EBV) inhibition in EBNA-1 counter-screen | inhibition, % at 11 µM | ZTA-DNA binding, fluorescence polarization | P03206 | actives 0.15% (n = 320,000); in the data active = inhibition above about 33%
EBNA-1 inh = blocks EBNA-1 binding to DNA; EBNA-1 DNA binding, fluorescence polarization; inhibition, % at 14.8 µM; actives 0.34% (n = 300,000); in the data active = inhibition above about 28%
PABP1 MLLE inh = inhibitors of microRNA-mediated deadenylation, human PABP1 MLLE binding; actives 0.36% (n = 360,000); GST-MLLE / FITC-PAM2 fluorescence polarization; inhibition, % at 20 µM; P11940; in the data active = inhibition above about 35%, passing the limit was not always enough
Target sequence (P11940 whole entry, looked up): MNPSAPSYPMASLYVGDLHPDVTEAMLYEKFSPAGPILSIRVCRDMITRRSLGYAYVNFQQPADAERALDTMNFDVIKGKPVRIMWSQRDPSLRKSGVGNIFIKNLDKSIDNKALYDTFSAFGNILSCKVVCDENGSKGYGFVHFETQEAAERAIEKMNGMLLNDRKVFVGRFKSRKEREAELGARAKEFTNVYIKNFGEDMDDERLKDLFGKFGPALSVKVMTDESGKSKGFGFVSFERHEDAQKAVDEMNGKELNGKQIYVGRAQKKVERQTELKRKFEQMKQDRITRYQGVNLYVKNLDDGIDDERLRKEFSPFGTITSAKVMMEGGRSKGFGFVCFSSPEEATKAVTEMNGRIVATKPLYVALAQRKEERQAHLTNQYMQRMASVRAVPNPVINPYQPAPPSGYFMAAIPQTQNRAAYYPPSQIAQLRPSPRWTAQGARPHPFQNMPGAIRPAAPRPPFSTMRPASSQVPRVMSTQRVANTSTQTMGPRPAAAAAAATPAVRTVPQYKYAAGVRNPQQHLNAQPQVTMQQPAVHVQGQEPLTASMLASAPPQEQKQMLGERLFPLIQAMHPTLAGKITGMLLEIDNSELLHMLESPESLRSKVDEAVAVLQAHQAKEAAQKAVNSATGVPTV
PABP FP inh = blocks human PABP binding to poly(A) RNA; fluorescence polarization; P11940; AID 2014; inhibition, % at 35 µM; actives 1% (n = 290,000);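 also: calls also rest on retests at 20 µM and on dose response follow-up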
Large screens that a line does not name were inactive. This is a sample that favours compounds with a hit; in the whole collection about 2.1% have one here. Unless noted, no rule for the calls is given here.

CCCCN(C(=O)c1ccc2c(c1)OCO2)c1ccccc1	none
COC(=O)c1ccc(NC(c2ccc(Cl)cc2)P(=O)(OC)OC)cc1 (stereo not given)	eIF4H inh 79.8, PABP FP inh 1.6
Cn1c(=N)c(S(=O)(=O)c2ccc(Cl)cc2)cc2c(=O)n3ccccc3nc21	none (no result: eIF4H inh, ZTA counter, EBNA-1 inh, PABP1 MLLE inh, PABP FP inh)
O=C(O)CCCN1C(=O)C2C3C=CC(C2C1=O)C1C(=O)N(CCCC(=O)O)C(=O)C31 (stereo not given)	none
NC(=S)N=Nc1c(O)[nH]c2ccc(F)cc12	PABP1 MLLE inh 48
Cc1ccc(NC2=CC(=O)CC(C)(C)C2)c(N)c1	eIF4H inh 82.5, PABP FP inh 78.7
CS(=O)(=O)c1cccc(-c2nnc(NC(=O)CCS(=O)(=O)c3ccccc3)o2)c1	none (no result: HCV NS3 hel inh, eIF4H inh, PABP FP inh)
CCCCCCCNC1=CC(=O)CC(c2ccco2)C1 (stereo not given)	eIF4H inh 93.1, PABP FP inh 84.1
CCOc1ccc(/C=C2/Sc3ccc(C(=O)N4CCOCC4)cc3N(C)C2=O)cc1OC	none
O=C(CSc1nc2c([nH]c3ccccc32)c(=O)n1-c1cccc(Cl)c1)N1CCOCC1	EBNA-1 inh 37.3
O=C(Cc1ccc(F)cc1)N1CCN=C1SCc1ccc([N+](=O)[O-])cc1	PABP1 MLLE inh 37.7
N#CCCN1CCN(S(=O)(=O)c2ccc(S(=O)(=O)NC3CCCC3)cc2)CC1	none
COc1cc2c(cc1NC(=O)Nc1ccc(F)cc1)oc1ccccc12	eIF4H inh 92, PABP FP inh 11
CC(C)C(C)NC(=O)CSc1nnc(-c2c[nH]c3ccccc23)o1 (stereo not given)	none
O=C1C(NS(=O)(=O)c2cccs2)=C(N2CCN(c3cccc(Cl)c3)CC2)C(=O)c2ccccc21	eIF4H inh 2.3, PABP FP inh 51
O=[N+]([O-])c1cnc2nc(-c3ccncc3)nn2c1O	none
O=C(Nc1ccc(Cl)c(S(=O)(=O)N2CCOCC2)c1)c1cc(=O)[nH]c2ccccc12	none (no result: HCV NS3 hel inh, eIF4H inh, EBNA-1 inh, PABP FP inh)
Cc1cc2cc(CNC(=S)Nc3ccc(OC(F)F)cc3)ccc2n1C	eIF4H inh 75, PABP1 MLLE inh 39, PABP FP inh active
COc1ccccc1N1CCN(CCCNC(=O)C2CCCN(c3ncnc4c3nc3n4CCCCC3)C2)CC1 (stereo not given)	none
CCCCNC(=O)Oc1c(Br)cc2sc(=O)oc2c1Br	eIF4H inh 96, PABP FP inh 103 (no result: PABP1 MLLE inh)
Cc1ccc(O)c(NC(=O)c2noc3c2CCCCC3)c1	none
Cc1sc2ncnc(Nc3ccccc3)c2c1C	none
COc1ccc(CNC(=O)CN(C(=O)c2csnn2)c2ccccc2F)cc1	none
COc1cccc(OC)c1C(=O)NCC12CC3CC(C1)CC(CNC(=O)c1c(OC)cccc1OC)(C3)C2	none
CC1(CC(=O)N/N=C/c2ccc(-c3ccc(C(=O)O)cc3)o2)OCCO1	none
COc1ccc(C(C)=O)cc1CN1C(=O)C(Cc2ccccc2)ON=C1c1ncccc1C (stereo not given)	none (no result: HCV NS3 hel inh, eIF4H inh, ZTA counter, EBNA-1 inh, PABP FP inh)
CCCn1c(/C=C/c2cc[n+](C)cc2)nc2ccccc21	PABP FP inh 87.7
COc1ccc2c(c1)c(=O)oc1c(C)c(OCc3cc(C(=O)O)oc3C)ccc12	PABP FP inh 8.0
COC(=O)CSc1nc(SC)nc2c1sc1nc(-c3ccco3)c3c(c12)CC(C)(C)OC3	none (no result: HCV NS3 hel inh, eIF4H inh, ZTA counter, EBNA-1 inh, PABP FP inh)
O=C(CNC(=O)C12CC3CC(CC(C3)C1)C2)NC1=NCCS1	PABP1 MLLE inh 44.8
COc1ccc(NC(=O)c2ccc3c(=O)n(Cc4ccco4)c(=S)[nH]c3c2)c(OC)c1	eIF4H inh 70, PABP FP inh 14
COc1cc2[nH]c(=S)n(NC(=O)c3ccccc3)c(=O)c2cc1OC	PABP1 MLLE inh 36
CC(C)CN(CC(C)C)C1=N/C(=C\c2ccco2)C(=O)N1c1ccccc1	PABP FP inh 53
CCOc1cccc2sc(N(CCN(CC)CC)C(=O)c3cccc([N+](=O)[O-])c3)nc12	none
Cc1ccc2cc(CCNC(=O)c3ccco3)c(=O)[nH]c2c1C	eIF4H inh inconclusive, PABP FP inh 124.0
N#C/C(=C/c1ccc(F)cc1)c1nnc(NC(=O)c2ccccc2)s1	eIF4H inh 88, PABP FP inh 57
Cc1oc(C(=O)O)cc1COc1cccc2cccnc12	eIF4H inh 92.1
O=C(NC(c1ccccc1)c1ccccc1)C1(c2cccs2)CCOCC1	eIF4H inh inconclusive, PABP FP inh 1.4
CN(C)C(CNC(=O)c1ccc(Cl)c(S(=O)(=O)N2CCCCCC2)c1)c1ccccc1 (stereo not given)	none (no result: HCV NS3 hel inh, eIF4H inh, EBNA-1 inh, PABP FP inh)
CC(/C=C/c1ccco1)=N\NC(=O)c1cccnc1	none
COCCNC(=O)C1=C(N)C(C(=O)Nc2ccc(C)c(S(=O)(=O)N3CCCCC3)c2)SC1=Nc1ccc(C)cc1C (stereo not given)	none
CC(=O)c1sc(NC(=O)COc2ccc([N+](=O)[O-])cc2)nc1C	none
Cc1cc(C(F)(F)F)n(-c2nc(C(=O)O)cs2)n1	eIF4H inh 1.5, PABP FP inh 73
O=C1Cc2cc(S(=O)(=O)N3CCN(c4ccc(O)cc4)CC3)ccc2N1	none (no result: HCV NS3 hel inh, eIF4H inh, ZTA counter, EBNA-1 inh, PABP FP inh)
Cc1cc(C)cc(C(=O)NCC(=O)OCC(=O)N2c3ccccc3NC(=O)C2(C)C)c1	eIF4H inh 76.0, PABP FP inh active
COC(=O)C1=C(C)NC(=O)/C1=C\c1cc(C)n(-c2ccc(F)cc2)c1C	none
O=C(COC(=O)CN1C(=O)C2CCCCC2C1=O)Nc1cc(F)ccc1F (stereo not given)	none (no result: HCV NS3 hel inh, eIF4H inh, ZTA counter, EBNA-1 inh, PABP FP inh)
CCc1n(CC(O)COCC2CC=CCC2)c2ccccc2[n+]1C (stereo not given)	none
Cc1ccc([N+](=O)[O-])cc1NC(=S)NC(=O)c1cccnc1	PABP1 MLLE inh 41
COc1ccccc1N1CCN(C(=O)[C@H](C)NS(=O)(=O)c2ccc3c(c2)OCCCO3)CC1	PABP1 MLLE inh 41.0 (no result: HCV NS3 hel inh, eIF4H inh, ZTA counter, EBNA-1 inh, PABP FP inh)
O=C(O)CCn1ccnc1-c1ccccc1	none
CCN(CC)c1ccc(NC(=O)CSc2nc(C)cc(=O)[nH]2)cc1	none (no result: HCV NS3 hel inh)
O=C(CSc1nc2c(c(=O)n1-c1ccc(Br)cc1)SCC2)Nc1nccs1	EBNA-1 inh 32
CC(C)(C)c1nnc(NC(=O)C2CCN(C(=O)c3ccco3)CC2)s1	none
CCOC(=O)c1ccc(NC(=O)CSc2nc(C)cc(=O)[nH]2)cc1	eIF4H inh 81, PABP FP inh 18
Cc1cc(C)n(S(=O)(=O)Cc2ccccc2)n1	none
C[C@@H]1CN([C@H](C)CO)C(=O)CCCn2nncc2CO[C@@H]1CN(C)C(=O)c1ccccc1	none (no result: HCV NS3 hel inh, eIF4H inh, ZTA counter, EBNA-1 inh, PABP FP inh)
CN(Cc1ccc(F)cc1)S(=O)(=O)c1nnc(NC(=O)c2ccccc2)s1	none
Cc1ccc(NC2=C(NC(=O)c3ccccc3)C(=O)c3ccccc3C2=O)cc1Cl	PABP1 MLLE inh 46.2
Cc1ccc(S(=O)(=O)NCc2ccncc2)cc1	none
O=Cc1cn[nH]c1-c1cccc([N+](=O)[O-])c1	none
COC(=O)c1ccc2c(=O)sc(N3CCC(C(N)=O)CC3)nc2c1	PABP1 MLLE inh 44
COc1ccc(-n2c(C)cc(C(=O)CSc3nn4c(=O)c(C(C)(C)C)nnc4s3)c2C)cc1	none
CCOc1cc(/C=N/NC(=O)c2ccc(-c3csc(Nc4ccc(C)cc4)n3)cc2)ccc1OCC(=O)O	none (no result: ZTA counter, EBNA-1 inh)

Assay outcomes as filed in PubChem BioAssay.
